Assay outcomes as filed in PubChem.
KCNK3 inh = human KCNK3 channel inhibition, primary screen | O14649 | CHO-KCNK3 thallium flux, FluxOR fluorescence; active compounds read low | B-score at 10 µM | actives 0.84% (n = 340,000) | AID 602410;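 active means B-score under library mean minus 4 SD, starting fluorescence ratio at most library mean plus 5 SD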;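 further: more negative B-score means stronger inhibition of thallium flux through KCNK3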
KCNK9 inh = inhibitors of human KCNK9 two-pore domain potassium channel; B-score at 10 µM; AID 488922; HEK293 KCNK9, FluxOR thallium flux fluorescence; active compounds read low; actives 1.2% (n = 310,000); Q9NPC2;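 active means ratio B-score over 3 SD below the library mean, with starting fluorescence within 5 SD of its mean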;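 further: negative B-score means less thallium flux so channel inhibition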
KCNQ1 pot = potentiates or activates the human KCNQ1 potassium channel | P51787 | CHO-K1 KCNQ1, thallium flux FluxOR fluorescence; active compounds read high | B-score at 10 µM | actives 0.35% (n = 310,000) | AID 2648;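 active means fluorescence ratio B-score, a plate-corrected score, at least three library SD, with initial intensity B-score within 5 SD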
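Test system: CHO-K1 cells stably expressing KCNQ1 / Medium: assay buffer / Also added: depolarizing K+/Tl+ stimulus, K2SO4 and Tl2SO4 each 12.5 mM in 5x stock / Incubation: 90 min dye loading and 20 min compound exposure, both at room temperature / Signal: thallium influx via FluxOR fluorescence, kinetic imaging / Evaluation: B score of baseline-normalized fluorescence ratio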
KCNQ1 inh = inhibitors of human KCNQ1 potassium channel. P51787. CHO-K1 KCNQ1, FluxOR thallium flux fluorescence; active compounds read high. B-score at 10 µM. actives 1.3% (n = 310,000). AID 2642;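 active means compounds whose thallium flux B-score, printed positive for inhibition, exceeds three library SD while starting fluorescence stays within three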;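 further: channel opened by potassium depolarization with thallium stimulus after 20 min compound exposure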
Kir21 inh = Kir2.1 (mouse) channel inhibition; P35561; HEK293-Kir2.1, FluxOR thallium flux fluorescence; active compounds read low; B-score at 10 µM; actives 0.85% (n = 310,000); AID 1672;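 active means fluorescence ratio B-score at or below minus 3 SD of library scores, with starting-brightness B-score within 2 SD, cut at about -4.2 in these data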;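 further: channel flux triggered by added potassium and thallium sulfate stimulus; B-score of peak minus minimum fluorescence over baseline after thallium stimulus; more negative B-score means stronger Kir2.1 block with less thallium influx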
hERG protect = hERG (human) protection from proarrhythmic block; Q12809; CHO-hERG, FluxOR thallium flux, dofetilide IC70 present; activation (rescue from dofetilide block), less the hit threshold, % at 10 µM; actives 0.51% (n = 310,000);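 active means activation above the mean of controls blocked by dofetilide plus 5 SD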;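 further: thallium influx through hERG after potassium depolarization seen as dye fluorescence rise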
KCNK9 inh conf = confirmation of human KCNK9 potassium channel inhibitors | HEK293 KCNK9 cells, FluxOR thallium flux fluorescence | shares compounds with KCNK9 inh | AID 492992 | inhibition, % at 10 µM | actives 43% (n = 4,900);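 active means thallium signal inhibited by more than 5 SD of the compound-free buffer control wells, on both duplicate plates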;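 further: 0% = assay buffer control wells without compound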
Kir2-1 spec = mouse Kir2.1 off-target activity of KCNK9 modulators | shares compounds with KCNK9 inh | Kir2.1 cells, FluxOR thallium flux fluorescence | inhibition, % at 10 µM | actives 4% (n = 4,900);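 active means thallium signal drop more than 5 SD beyond the mean of the no-compound control wells, seen in both duplicate plates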;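 further: signal is fluorescence rise after thallium addition divided by baseline fluorescence; plate controls were assay buffer only for no effect and full block by chlorpromazine control for full effect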
HEK293 Tl ctr = second counter-screen for KCNK9 modulators: effect in non-induced cells; inhibition, % at 10 µM; actives 40% (n = 4,900); non-induced KCNK9-HEK293, FluxOR thallium flux; shares compounds with KCNK9 inh;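 active means thallium signal drop beyond 5 SD of the untreated control mean, on both duplicate plates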;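 further: plate controls were buffer only IC0 wells for no effect and SID17386958 at its maximal inhibitory level for full effect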
* marks the source's active call; other numbers are inactive results; i = inactive; / = not tested or not shown. A selection: hits, their analogues and other compounds. The true share with any hit is near 3.7%.

SMILES	KCNK3 inh	KCNK9 inh	KCNQ1 pot	KCNQ1 inh	Kir21 inh	hERG protect	KCNK9 inh conf	Kir2-1 spec	HEK293 Tl ctr
O=C1ON=C(c2ccc(Cl)c([N+](=O)[O-])c2)/C1=C/c1cccc([N+](=O)[O-])c1O	i	/	/	/	/	/	/	/	/
CC1C(=NO)C(C)C(c2ccc(N(C)C)cc2)NC1c1ccc(N(C)C)cc1 (stereo not drawn)	i	i	i	i	-0.65	-4.2	i	i	i
COc1ccc(N(CC(=O)NCCc2cccc(C)c2)S(=O)(=O)c2c(C)noc2C)cc1	i	i	i	i	0.48	-7.9	/	/	/
COc1ccc(C(=O)CN2CCN(CCN3C(=O)c4cccc5cccc(c45)C3=O)CC2)cc1	i	i	i	i	0.03	-17.1	i	i	i
O=C(NCCCn1ccnc1)c1cc(S(=O)(=O)N2CCOCC2)c(Cl)cc1Cl	i	i	i	i	-0.6	-7.1	/	/	/
CCOc1ccccc1C(=O)N[C@H](C(=O)OCc1cc([N+](=O)[O-])cc2c1OCOC2)C(C)C	i	-10.1*	i	i	0.01	-13.5	48.0%*	i	25.0%*
CCOC(=O)C1(CCc2ccccc2)CCN(Cc2cccc3nccnc23)CC1	i	i	i	i	-0.07	-1.7	i	i	23.0%*
CC[C@@H](C)[C@H](CNC)NC[C@@H](Cc1cccc2ccccc12)NCCc1cccc(C(F)(F)F)c1	i	-9.04*	i	9*	-6.47*	-42.0	38.0%*	52.0%*	33.5%*
COc1ccc(OC)c(CN2CCCC(C(=O)c3ccccc3SC)C2)c1 (stereo not drawn)	i	i	i	i	-1.7	-13.3	i	i	i
CCc1ccc(CN(C)CC(=O)Nc2ccc3c(c2)CCC3)cc1	i	i	i	i	-1.52	-18.4	i	i	i
CCOc1ccc(C2C(C(=O)c3ccco3)=C(O)C(=O)N2CCCn2ccnc2)cc1OC (stereo not drawn)	i	i	i	i	0.83	0.5	/	/	/
CCCc1c(C(=O)N/N=C/c2ccc(C)s2)nnn1-c1nonc1N	i	i	i	i	-0.09	-3.5	/	/	/
COc1ccccc1CNC(=S)NCCc1ccccc1	i	i	i	i	-3.47	-4.2	/	/	/
COc1ccc(C(=O)N(Cc2ccccc2)c2cccc(C)c2)cc1	i	i	i	i	-1.5	-10.6	/	/	/
Cc1cc(C(=O)CSc2nc(N)cc(N)n2)c(C)n1CC1CCCO1 (stereo not drawn)	i	/	/	/	/	/	/	/	/
Cc1cc(C)c(S(=O)(=O)c2ccccc2C)c(N(C)C)n1	i	i	i	i	-1.9	-6.2	/	/	/
CC(=O)N(C)C1=C(O)c2ccccc2C(=O)C1=O	i	i	i	i	0.7	-8.5	/	/	/
Cc1ccc(N(C(=O)c2csnn2)C(C(=O)NC(C)(C)C)c2cccnc2)cc1 (stereo not drawn)	i	i	i	i	-0.92	-16.9	/	/	/
CCCCOC(=O)c1ccc(NC(=O)C(=O)CC(=O)c2ccc(OC)cc2)cc1	i	i	i	i	-0.34	-5.7	/	/	/
CCCCn1nnc(NC(=O)C(c2ccccc2)c2ccccc2)n1	i	i	i	i	-1.6	-21.9	/	/	/
C=CCn1c(SCC(=O)Nc2ccc(C(=O)O)cc2)nnc1-c1cccnc1	i	i	i	i	-0.02	-6.7	/	/	/
CCN(CC)C(=O)Cn1cc(C(=O)C(=O)N2CCN(C)CC2)c2ccccc21	i	i	i	i	-0.25	1.7	/	/	/
